Assay results from article PMC7967294 (ACS chemical neuroscience, 2020).

What was measured:
GluN1/GluN2A [1] = target: T1, GluN1/GluN2A (Rattus norvegicus, UniProt P35439+Q00959); details: cited from earlier work
GluN1/GluN2D [2] = target: T2, GluN1/GluN2D (Rattus norvegicus, UniProt P35439+Q62645); details: cited from earlier work
GluN1/GluN2B [3] = target: T3, GluN1/GluN2B (Rattus norvegicus, UniProt P35439+Q00960); details: cited from earlier work
GluN1/GluN2C [4] = target: T4, GluN1/GluN2C (Rattus norvegicus, UniProt P35439+Q00961); details: cited from earlier work
T4 sequence (Q00961 20-1237, other chains not shown): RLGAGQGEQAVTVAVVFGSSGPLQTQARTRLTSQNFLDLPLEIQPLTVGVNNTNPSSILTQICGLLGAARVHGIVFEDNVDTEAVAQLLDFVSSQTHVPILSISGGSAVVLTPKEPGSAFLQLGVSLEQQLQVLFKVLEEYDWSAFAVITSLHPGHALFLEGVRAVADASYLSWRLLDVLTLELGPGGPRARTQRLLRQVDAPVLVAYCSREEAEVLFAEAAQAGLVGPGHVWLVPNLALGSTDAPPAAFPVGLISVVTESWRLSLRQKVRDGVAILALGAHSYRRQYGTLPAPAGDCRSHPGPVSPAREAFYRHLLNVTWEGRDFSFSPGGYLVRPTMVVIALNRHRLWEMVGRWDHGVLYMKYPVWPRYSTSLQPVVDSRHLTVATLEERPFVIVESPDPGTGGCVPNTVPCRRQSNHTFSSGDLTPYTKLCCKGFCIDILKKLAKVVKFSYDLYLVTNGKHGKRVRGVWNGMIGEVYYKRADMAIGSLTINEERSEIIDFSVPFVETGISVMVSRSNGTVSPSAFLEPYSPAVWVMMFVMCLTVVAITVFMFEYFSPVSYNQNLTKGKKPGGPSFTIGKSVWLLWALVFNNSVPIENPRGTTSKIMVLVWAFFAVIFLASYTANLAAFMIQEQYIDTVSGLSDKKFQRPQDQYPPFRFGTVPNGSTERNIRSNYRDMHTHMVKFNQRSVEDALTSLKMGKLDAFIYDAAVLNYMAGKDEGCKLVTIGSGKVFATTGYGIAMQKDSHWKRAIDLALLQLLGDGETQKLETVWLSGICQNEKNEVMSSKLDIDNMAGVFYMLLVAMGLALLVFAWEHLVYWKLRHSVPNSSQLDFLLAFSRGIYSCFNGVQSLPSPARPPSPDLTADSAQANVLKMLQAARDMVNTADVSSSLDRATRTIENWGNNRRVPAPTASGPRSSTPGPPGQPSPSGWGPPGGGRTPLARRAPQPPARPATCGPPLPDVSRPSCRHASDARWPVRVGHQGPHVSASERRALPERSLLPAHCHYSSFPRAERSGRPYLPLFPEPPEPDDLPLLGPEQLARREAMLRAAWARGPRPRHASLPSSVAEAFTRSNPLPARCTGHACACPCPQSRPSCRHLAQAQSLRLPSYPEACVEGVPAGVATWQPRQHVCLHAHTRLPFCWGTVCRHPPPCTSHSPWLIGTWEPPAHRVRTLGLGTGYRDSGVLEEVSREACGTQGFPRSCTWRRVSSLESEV

GluN1/GluN2D [5] = target: T2, GluN1/GluN2D; test: Two electrode voltage clamp recording, Xenopus oocytes; assay type: cell-based
GluN1/GluN2C [6] = target: T4, GluN1/GluN2C; test: Two electrode voltage clamp recording, Xenopus oocytes; assay type: cell-based
How it was run: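 Xenopus oocytes expressing GluN1/GluN2 (1:2 cRNA) were clamped at −40 mV at 23 °C, 2–5 days post-injection, with 30 μM glycine in all solutions. Test compound was applied at increasing concentrations during saturating 100 μM glutamate/30 μM glycine. […] Data came from 5–22 oocytes, 2–3 batches.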

GluN1/GluN2A [7] = target: T1, GluN1/GluN2A; details: cited from earlier work; remark: listed apart in the source
[8] = system: GluN2C- and GluN2D-containing NMDARs; test: Two electrode voltage clamp recording, Xenopus oocytes, CIQ-sensitive subunits; assay type: cell-based, rat
GluN1/GluN2B [9] = target: T3, GluN1/GluN2B; details: cited from earlier work; remark: listed apart in the source
GluN1/GluN2B [10] = target: T3, GluN1/GluN2B; test: Two electrode voltage clamp recording, Xenopus oocytes; assay type: cell-based; details: read-out: response, % of control
How it was run: (§1)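 Defolliculated stage V–VI Xenopus laevis oocytes were injected with GluN1 and GluN2 cRNA at a 1:2 ratio (0.2–10 ng total) and recorded 2–5 days later at 23 °C by two-electrode voltage clamp at −40 mV, with gravity-fed solutions. Currents evoked by 100 μM glutamate plus 30 μM glycine were measured with 100 μM test compound, as % of control; n = 6 oocytes.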

GluN1/GluN2A [11] = target: T1, GluN1/GluN2A; test: as above; assay type: cell-based; details: read-out: response, % of control
How it was run: as §1

[12] = saturating glutamate and glycine, oocytes

T2 sequence (Q62645 28-1323, other chains not shown): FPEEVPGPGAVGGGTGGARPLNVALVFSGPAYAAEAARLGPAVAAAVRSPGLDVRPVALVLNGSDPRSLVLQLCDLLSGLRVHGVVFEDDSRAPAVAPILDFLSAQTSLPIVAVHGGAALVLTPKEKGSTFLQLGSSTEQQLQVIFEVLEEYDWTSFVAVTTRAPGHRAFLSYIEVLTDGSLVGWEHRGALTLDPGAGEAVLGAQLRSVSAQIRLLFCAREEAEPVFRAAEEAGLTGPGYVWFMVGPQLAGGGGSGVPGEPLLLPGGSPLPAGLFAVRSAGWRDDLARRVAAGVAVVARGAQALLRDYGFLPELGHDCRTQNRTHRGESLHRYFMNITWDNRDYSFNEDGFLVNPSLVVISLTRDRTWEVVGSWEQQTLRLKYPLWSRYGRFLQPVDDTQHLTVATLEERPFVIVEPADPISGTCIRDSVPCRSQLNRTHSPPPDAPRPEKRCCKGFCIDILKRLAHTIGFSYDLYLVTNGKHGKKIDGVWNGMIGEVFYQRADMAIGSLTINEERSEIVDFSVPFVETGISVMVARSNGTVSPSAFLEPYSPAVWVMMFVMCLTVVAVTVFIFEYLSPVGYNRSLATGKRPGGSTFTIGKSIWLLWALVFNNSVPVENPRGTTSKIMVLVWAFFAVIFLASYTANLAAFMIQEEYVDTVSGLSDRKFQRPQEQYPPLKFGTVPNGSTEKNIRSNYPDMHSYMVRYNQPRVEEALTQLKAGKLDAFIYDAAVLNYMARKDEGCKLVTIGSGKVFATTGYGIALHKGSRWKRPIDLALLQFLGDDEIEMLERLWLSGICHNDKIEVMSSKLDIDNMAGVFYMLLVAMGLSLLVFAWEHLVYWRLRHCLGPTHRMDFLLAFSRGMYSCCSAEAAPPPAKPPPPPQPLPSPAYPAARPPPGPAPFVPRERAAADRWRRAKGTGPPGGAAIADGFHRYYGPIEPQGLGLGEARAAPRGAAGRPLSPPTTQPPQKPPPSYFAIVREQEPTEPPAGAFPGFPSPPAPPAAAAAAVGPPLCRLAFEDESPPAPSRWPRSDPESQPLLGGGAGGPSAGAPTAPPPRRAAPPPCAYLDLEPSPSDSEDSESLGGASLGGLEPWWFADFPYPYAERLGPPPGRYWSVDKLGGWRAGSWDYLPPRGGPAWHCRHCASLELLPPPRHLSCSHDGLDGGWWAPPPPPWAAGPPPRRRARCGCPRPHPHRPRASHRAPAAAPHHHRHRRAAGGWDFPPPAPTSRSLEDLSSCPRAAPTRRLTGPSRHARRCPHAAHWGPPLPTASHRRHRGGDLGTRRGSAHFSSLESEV
T1 sequence (Q00959 23-1464, other chains not shown): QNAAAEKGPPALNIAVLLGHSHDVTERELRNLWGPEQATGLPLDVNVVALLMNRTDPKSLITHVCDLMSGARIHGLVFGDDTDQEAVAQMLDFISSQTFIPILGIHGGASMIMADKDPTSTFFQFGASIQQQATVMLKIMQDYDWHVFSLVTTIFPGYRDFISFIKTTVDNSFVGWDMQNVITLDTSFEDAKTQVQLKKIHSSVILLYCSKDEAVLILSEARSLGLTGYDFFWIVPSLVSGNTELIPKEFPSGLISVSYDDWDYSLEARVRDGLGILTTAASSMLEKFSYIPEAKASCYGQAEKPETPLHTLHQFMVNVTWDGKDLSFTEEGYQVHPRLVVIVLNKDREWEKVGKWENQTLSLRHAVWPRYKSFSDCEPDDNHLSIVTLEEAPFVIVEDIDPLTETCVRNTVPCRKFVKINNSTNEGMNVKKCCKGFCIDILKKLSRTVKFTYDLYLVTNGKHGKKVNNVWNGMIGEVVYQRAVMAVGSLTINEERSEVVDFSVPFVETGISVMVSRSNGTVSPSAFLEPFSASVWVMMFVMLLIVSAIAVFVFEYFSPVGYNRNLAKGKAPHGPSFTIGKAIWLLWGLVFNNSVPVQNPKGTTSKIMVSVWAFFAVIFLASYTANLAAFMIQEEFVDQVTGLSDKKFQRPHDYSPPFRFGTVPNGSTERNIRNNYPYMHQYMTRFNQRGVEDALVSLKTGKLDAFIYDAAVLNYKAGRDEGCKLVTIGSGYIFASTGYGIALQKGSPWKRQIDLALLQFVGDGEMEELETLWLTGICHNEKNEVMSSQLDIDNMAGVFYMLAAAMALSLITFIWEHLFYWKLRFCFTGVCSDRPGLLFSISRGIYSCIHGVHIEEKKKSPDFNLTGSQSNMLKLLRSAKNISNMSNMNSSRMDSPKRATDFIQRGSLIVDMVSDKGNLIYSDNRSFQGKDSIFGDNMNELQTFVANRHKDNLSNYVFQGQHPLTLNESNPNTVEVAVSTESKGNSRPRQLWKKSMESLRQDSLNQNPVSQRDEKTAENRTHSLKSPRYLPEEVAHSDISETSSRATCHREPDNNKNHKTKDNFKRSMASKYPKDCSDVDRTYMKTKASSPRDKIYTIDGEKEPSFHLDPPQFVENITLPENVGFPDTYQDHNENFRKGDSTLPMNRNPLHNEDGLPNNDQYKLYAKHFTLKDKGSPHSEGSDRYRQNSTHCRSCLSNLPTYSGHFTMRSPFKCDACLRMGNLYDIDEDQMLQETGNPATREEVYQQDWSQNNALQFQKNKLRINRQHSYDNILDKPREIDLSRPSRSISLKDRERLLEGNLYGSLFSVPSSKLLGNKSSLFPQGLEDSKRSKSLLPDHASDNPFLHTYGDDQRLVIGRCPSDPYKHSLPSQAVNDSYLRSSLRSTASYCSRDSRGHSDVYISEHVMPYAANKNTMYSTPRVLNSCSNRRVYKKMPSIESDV

Q: For `COc1ccc(OCC2c3cc(OC)c(OC)cc3CCN2C(=O)c2cccc(Cl)c2)cc1` (single isomer, unassigned; (+)) [CIQ, (+)-(3-chlorophenyl)(6,7-dimethoxy-1-((4-methoxyphenoxy)methyl)-3,4-dihydroisoquinolin-2(1H)-yl)methanone], which “effect on the deactivation time course following glutamate removal” value (GluN1/GluN2A [1]) is on record?
A: The value was “no detectable effect”.

Q: What about the “effect on the deactivation time course following glutamate removal” value (GluN1/GluN2D [2]) of the same compound?
A: The value was “no detectable effect”.

Q: What about the “effect on the deactivation time course following glutamate removal” value (GluN1/GluN2B [3]) of the same compound?
A: The value was “no detectable effect”.

Q: And the “effect on the deactivation time course following glutamate removal” value (GluN1/GluN2C [4])?
A: Its value is “modest effects”.

Q: What about the “potentiation, % of control” value (GluN1/GluN2D [5]; [12]) of the same compound?
A: The value was 281% ± 10%.

Q: And the “potentiation, % of control” value (GluN1/GluN2C [6]; [12])?
A: The value was 340% ± 27%.

Q: What about the “effect at low agonist concentrations” value (GluN1/GluN2A [7]) of the same compound?
A: The value was “no effect”.

Q: What about the “enhancement of the response at EC30 glutamate and glycine” value ([8]; EC30 concentrations of glutamate and glycine) of the same compound?
A: The value was at most 5 fold.

Q: And the “enhancement of the response to maximally effective glutamate and glycine” value ([8]; maximally effective agonist)?
A: The value was 2 fold.

Q: And the “effect at low agonist concentrations” value (GluN1/GluN2B [9])?
A: Its value is “no effect”.

Q: Which IC50 (GluN1/GluN2D [5]) does the source give for `CNC(=O)N1N=C(c2ccc(N)cc2)c2cc3c(cc2CC1C)OCO3` (centres unmarked) [GYKI 53655] here?
A: Its IC50 is 133 µM.

Q: And the IC50 (GluN1/GluN2C [6])?
A: The IC50 was 143 µM.

Q: And the remaining activity at 100 µM (GluN1/GluN2B [10])?
A: Its remaining activity at 100 µM is 107%.

Q: And the remaining activity at 100 µM (GluN1/GluN2A [11])?
A: Its remaining activity at 100 µM is 104%.
